Source: ChEMBL document CHEMBL3779876, “Synthesis and biological evaluation of novel 2,3-dihydrochromeno[3,4-d]imidazol-4(1H)-one derivatives as potent anticancer cell proliferation and migration agents” (Eur J Med Chem, 2016)
Calls of active or inactive are those of the source. No cut-off for these calls is given here.

Columns and labels:
[1] = Growth inhibition of human U87MG cells assessed as cell viability after 72 hrs by MTT assay; type: functional, cell-based, U-87MG ATCC; conditions: U-87 MG
How it was run: (§1)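 Cells were grown in DMEM or RPMI with 10% FBS and 1% penicillin/streptomycin at 37 °C, 5% CO2. They were seeded at 2000–3000 cells, rested 24 h, then exposed to a range of concentrations for 72 h. MTT (5 mg/mL stock) was added for 2–4 h at 37 °C and formazan dissolved in DMSO. A570 was read and IC50 calculated; triplicate wells, three separate experiments.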

[2] = Growth inhibition of human PC3 cells assessed as cell viability after 72 hrs by MTT assay; type: functional, cell-based; conditions: PC-3, 72 h; how it was run: as §1
[3] = Growth inhibition of human HCT116 cells assessed as cell viability after 72 hrs by MTT assay; type: functional, cell-based; conditions: HCT-116, 72 h; how it was run: as §1
[4] = Antitumor activity against human HCT116 cells xenografted in Balb/c athymic nude mouse assessed as tumor growth inhibition at 80 mg/kg, ip once in 2 days for 24 days measured every 2 days during compound treatment relative to control; type: functional; conditions: HCT-116, ip, read-out: TGI
How it was run: (§2)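 Female BALB/c athymic nude mice, 7 weeks old, received 1×10^7 HCT116 cells s.c. in the right flank. After one week, at about 100 mm³ mean tumour volume, mice were randomised to three groups of 8. Groups got vehicle, 40 or 80 mg/kg i.p. once every two days for 24 days. Tumour size and body weight were measured every two days. Volume = L×W²×0.5; inhibition was taken from mean volume change versus vehicle.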

[5] = system: SW-620; assay: Induction of apoptosis in human SW620 cells assessed as late apoptotic cells at 0.625 uM after 24 hrs by Annexin V-FITC/propidium iodide staining based flow cytometry (reference value: 1.02%); type: functional
[6] = Cell cycle arrest in human SW620 cells assessed as accumulation at S phase at 5 uM after 24 hrs by propidium iodide staining based flow cytometry (reference value: 38.65%); type: functional; conditions: SW-620
[7] = Growth inhibition of human SW620 cells assessed as cell viability after 72 hrs by MTT assay; type: functional, cell-based; conditions: SW-620, 72 h; how it was run: as §1
[8] = Cell cycle arrest in human SW620 cells assessed as accumulation at S phase at 0.625 uM after 24 hrs by propidium iodide staining based flow cytometry (reference value: 38.65%); type: functional; conditions: SW-620
[9] = Cell cycle arrest in human SW620 cells assessed as accumulation at G2/M phase at 0.3125 uM after 24 hrs by propidium iodide staining based flow cytometry (reference value: 22.88%); type: functional; conditions: SW-620
[10] = system: SW-620; assay: Induction of apoptosis in human SW620 cells assessed as early apoptotic cells at 1.25 uM after 24 hrs by Annexin V-FITC/propidium iodide staining based flow cytometry (reference value: 2.81%); type: functional
[11] = system: HCT-116; assay: Inhibition of colony formation in human HCT116 cells at 0.3125 to 2.5 uM after 20 days by crystal violet staining based microscopic analysis; type: functional, cell-based
How it was run: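 HCT116 cells were plated at 500 per well, left overnight at 37 °C, then treated with fresh compound-containing medium. Colonies were washed with cold PBS, fixed in 4% paraformaldehyde and stained with 0.5% crystal violet for 15 min. Colonies over 50 cells were counted by microscope and expressed as % of control; three independent experiments.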

[12] = system: Mus musculus; assay: Toxicity in Balb/c athymic nude mouse xenografted with human HCT116 cells assessed as body weight loss at 40 to 80 mg/kg, ip once in 2 days for 24 days measured every 2 days during compound treatment; type: organism-based, HCT-116; conditions: in vivo; how it was run: as §2
[13] = Cell cycle arrest in human SW620 cells assessed as accumulation at G0/G1 phase at 0.3125 uM after 24 hrs by propidium iodide staining based flow cytometry (reference value: 38.47%); type: functional; conditions: SW-620
[14] = system: MCF7; assay: Growth inhibition of human MCF7 cells assessed as cell viability after 72 hrs by MTT assay; type: functional, cell-based; conditions: MCF7, 72 h; how it was run: as §1
[15] = system: MCF7; assay: Inhibition of cell migration in human MCF7 cells at 5 uM after 24 hrs by wound healing assay; type: functional, cell-based
How it was run: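 MCF-7 monolayers at 80–90% confluence were scratched with a sterile pipette tip. Fresh medium with 10% FBS and compound was added. Wounds were photographed at 0, 12 and 24 h at 37 °C.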

[16] = Cell cycle arrest in human SW620 cells assessed as accumulation at S phase at 2.5 uM after 24 hrs by propidium iodide staining based flow cytometry (reference value: 38.65%); type: functional; conditions: SW-620
[17] = system: SW-620; assay: Induction of apoptosis in human SW620 cells assessed as late apoptotic cells at 5 uM after 24 hrs by Annexin V-FITC/propidium iodide staining based flow cytometry (reference value: 1.02%); type: functional
[18] = system: SW-620; assay: Induction of apoptosis in human SW620 cells assessed as early apoptotic cells at 5 uM after 24 hrs by Annexin V-FITC/propidium iodide staining based flow cytometry (reference value: 2.81%); type: functional
[19] = Cell cycle arrest in human SW620 cells assessed as accumulation at G2/M phase at 0.625 uM after 24 hrs by propidium iodide staining based flow cytometry (reference value: 22.88%); type: functional; conditions: SW-620
[20] = system: SW-620; assay: Induction of apoptosis in human SW620 cells assessed as early apoptotic cells at 0.625 uM after 24 hrs by Annexin V-FITC/propidium iodide staining based flow cytometry (reference value: 2.81%); type: functional
[21] = system: SW-620; assay: Induction of apoptosis in human SW620 cells after 24 hrs by Annexin V-FITC/propidium iodide staining based flow cytometry; type: functional, cell-based
[22] = Cell cycle arrest in human SW620 cells assessed as accumulation at G2/M phase at 2.5 uM after 24 hrs by propidium iodide staining based flow cytometry (reference value: 22.88%); type: functional; conditions: SW-620
[23] = system: SW-620; assay: Induction of apoptosis in human SW620 cells assessed as late apoptotic cells at 0.3125 uM after 24 hrs by Annexin V-FITC/propidium iodide staining based flow cytometry (reference value: 1.02%); type: functional
[24] = system: CT26; assay: Growth inhibition of mouse CT26 cells assessed as cell viability after 72 hrs by MTT assay; type: functional, cell-based; conditions: CT26, 72 h; how it was run: as §1
[25] = system: SW-620; assay: Induction of apoptosis in human SW620 cells assessed as early apoptotic cells at 0.3125 uM after 24 hrs by Annexin V-FITC/propidium iodide staining based flow cytometry (reference value: 2.81%); type: functional
[26] = system: SW-620; assay: Induction of apoptosis in human SW620 cells assessed as early apoptotic cells at 2.5 uM after 24 hrs by Annexin V-FITC/propidium iodide staining based flow cytometry (reference value: 2.81%); type: functional
[27] = Cell cycle arrest in human SW620 cells assessed as accumulation at G2/M phase at 1.25 uM after 24 hrs by propidium iodide staining based flow cytometry (reference value: 22.88%); type: functional; conditions: SW-620
[28] = Growth inhibition of human LO2 cells assessed as cell viability after 72 hrs by MTT assay; type: cell-based; conditions: L02, 72 h; how it was run: as §1
[29] = Cell cycle arrest in human SW620 cells assessed as accumulation at S phase at 0.3125 uM after 24 hrs by propidium iodide staining based flow cytometry (reference value: 38.65%); type: functional; conditions: SW-620
[30] = Cell cycle arrest in human SW620 cells assessed as accumulation at G0/G1 phase at 0.625 uM after 24 hrs by propidium iodide staining based flow cytometry (reference value: 38.47%); type: functional; conditions: SW-620
[31] = system: SW-620; assay: Induction of apoptosis in human SW620 cells assessed as late apoptotic cells at 2.5 uM after 24 hrs by Annexin V-FITC/propidium iodide staining based flow cytometry (reference value: 1.02%); type: functional
[32] = Cell cycle arrest in human SW620 cells assessed as accumulation at G2/M phase at 5 uM after 24 hrs by propidium iodide staining based flow cytometry (reference value: 22.88%); type: functional; conditions: SW-620
[33] = system: HCT-116; assay: Antitumor activity against human HCT116 cells xenografted in ip dosed Balb/c athymic nude mouse assessed as tumor growth inhibition administered once in 2 days for 24 days measured every 2 days during compound treatment; type: functional, organism-based; how it was run: as §2
[34] = Cell cycle arrest in human SW620 cells assessed as accumulation at S phase at 1.25 uM after 24 hrs by propidium iodide staining based flow cytometry (reference value: 38.65%); type: functional; conditions: SW-620
[35] = Cell cycle arrest in human SW620 cells assessed as accumulation at G0/G1 phase at 1.25 uM after 24 hrs by propidium iodide staining based flow cytometry (reference value: 38.47%); type: functional; conditions: SW-620
[36] = system: A549; assay: Growth inhibition of human A549 cells assessed as cell viability after 72 hrs by MTT assay; type: functional, cell-based; conditions: A549, 72 h; how it was run: as §1
[37] = Cell cycle arrest in human SW620 cells assessed as accumulation at G0/G1 phase at 5 uM after 24 hrs by propidium iodide staining based flow cytometry (reference value: 38.47%); type: functional; conditions: SW-620
[38] = Cell cycle arrest in human SW620 cells assessed as accumulation at G0/G1 phase after 24 hrs by propidium iodide staining based flow cytometry; type: functional; conditions: SW-620
[39] = system: SW-620; assay: Induction of apoptosis in human SW620 cells assessed as late apoptotic cells at 1.25 uM after 24 hrs by Annexin V-FITC/propidium iodide staining based flow cytometry (reference value: 1.02%); type: functional
[40] = Cell cycle arrest in human SW620 cells assessed as accumulation at G0/G1 phase at 2.5 uM after 24 hrs by propidium iodide staining based flow cytometry (reference value: 38.47%); type: functional; conditions: SW-620

Cc1ccccc1-n1c(=O)[nH]c2c(=O)oc3ccc(-c4cccnc4)cc3c21
IC50 [1]: > 40 µM
IC50 [2]: > 40 µM
IC50 [3]: > 40 µM

COc1ccc(-n2c(=O)[nH]c3c(=O)oc4ccc(-c5ccncc5)cc4c32)cc1
IC50 [1]: > 40 µM
IC50 [2]: > 40 µM
IC50 [3]: > 40 µM

CS(=O)(=O)c1ccc(-c2ccc3oc(=O)c4[nH]c(=O)n(-c5ccc(CC#N)cc5)c4c3c2)cc1
IC50 [1]: 39.7 µM
IC50 [2]: 29.6 µM

Cc1ccccc1-n1c(=O)[nH]c2c(=O)oc3ccc(-c4ccncc4)cc3c21
IC50 [1]: > 40 µM
IC50 [2]: > 40 µM
IC50 [3]: > 40 µM

COc1ccc(-n2c(=O)[nH]c3c(=O)oc4ccc(-c5cccnc5)cc4c32)cc1
IC50 [1]: > 40 µM
IC50 [2]: > 40 µM
IC50 [3]: > 40 µM

N#CCc1ccc(-n2c(=O)[nH]c3c(=O)oc4ccc(-c5cccc(NS(=O)(=O)c6ccc(F)cc6)c5)cc4c32)cc1
IC50 [1]: > 40 µM
IC50 [2]: > 40 µM
IC50 [3]: > 40 µM

N#CCc1ccc(-n2c(=O)[nH]c3c(=O)oc4ccc(-c5cnc6ccccc6c5)cc4c32)cc1
IC50 [1]: 34.9 µM
IC50 [2]: 30.2 µM
IC50 [3]: 28.4 µM

N#CCc1ccc(-n2c(=O)[nH]c3c(=O)oc4ccc(-c5ccncc5)cc4c32)cc1
IC50 [1]: 36.4 µM
IC50 [2]: 37.1 µM
IC50 [3]: 37.2 µM

CN1c2c(c3cc(-c4cnc5ccccc5c4)ccc3oc2=O)N(c2ccc(C(C)(C)C#N)cc2)C1(C)OC(C)(C)C (centres undefined)
inhibition in vivo at 80 mg/kg [4]: 53%
Activity [5]: 9.09%
Activity [6]: 30.3%
IC50 [7]: 3.55 µM
Activity [8]: 36.9%
Activity [9]: 26%
Activity [10]: 16.76%
inhibition [11]: Active
Activity [12]: Non-toxic
Activity [13]: 38.8%
IC50 [1]: > 31 µM
IC50 [14]: 1.7 µM
inhibition [15]: Active
Activity [16]: 37.2%
Activity [17]: 11.57%
Activity [18]: 31.33%
Activity [19]: 22.8%
IC50 [2]: 18 µM
Activity [20]: 8.59%
IC50 [3]: 1.4 µM
Activity [21]: Dose-dependent effect
Activity [22]: 15.3%
Activity [23]: 8.96%
IC50 [24]: 3.5 µM
Activity [25]: 6.75%
Activity [26]: 16.78%
Activity [27]: 20.5%
IC50 [28]: 37 µM
Activity [29]: 35.2%
Activity [30]: 40.3%
Activity [31]: 9.44%
Activity [32]: 9.68%
TGI [33]: Dose-dependent effect
Activity [34]: 36.6%
Activity [35]: 43%
IC50 [36]: 9.5 µM
Activity [37]: 60%
Activity [38]: Dose-dependent effect
Activity [39]: 8.43%
Activity [40]: 47.5%

N#CCc1ccc(-n2c(=O)[nH]c3c(=O)oc4ccc(-c5ccccc5)cc4c32)cc1
IC50 [1]: 31.4 µM
IC50 [2]: 35.3 µM
IC50 [3]: > 40 µM

CC(C)(C#N)c1ccc(-n2c(=O)[nH]c3c(=O)oc4ccc(-c5cnc6ccccc6c5)cc4c32)cc1
IC50 [1]: 33.4 µM
IC50 [2]: 19.8 µM
IC50 [3]: 20.4 µM

O=c1oc2ccc(-c3cccnc3)cc2c2c1[nH]c(=O)n2-c1ccccc1
IC50 [1]: > 40 µM
IC50 [2]: > 40 µM

N#CCc1ccc(-n2c(=O)[nH]c3c(=O)oc4ccc(-c5cccc(N)c5)cc4c32)cc1
IC50 [1]: > 40 µM
IC50 [2]: 36.5 µM

O=c1oc2ccc(-c3ccc(O)cc3)cc2c2c1[nH]c(=O)n2-c1ccccc1
IC50 [1]: > 40 µM
